Assay results taken from ChEMBL document CHEMBL1649392, “Synthesis of substituted 3-amino-N-phenyl-1H-indazole-1-carboxamides endowed with antiproliferative activity” (Eur J Med Chem, 2011).

Assays:
[1] = system: T47D; test: Antiproliferative activity against human T47D cells after 48 hrs by sulforhodamine B assay; format: functional
In short: (§1)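 NCI 60-cell-line panel screen: single dose 10 µM first, then 5-dose testing (0.01, 0.1, … molar series). For each line, GI50 is the molar concentration giving 50% inhibition of net cell growth, TGI gives total inhibition of net growth, and LC50 gives 50% net cell death. Method follows the NCI DTP protocol.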

[2] = Cytotoxicity in HFF cells after 72 hrs by trypan blue exclusion assay; format: cell-based; conditions: human
In short: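 Human normal fibroblasts, 2 × 10⁵ per well, seeded in RPMI 1640 with 10% fetal calf serum plus penicillin and streptomycin at 37 °C under CO₂. Compound added after 24 h. Living cells counted at 72 h by trypan blue exclusion, expressed as percent of control proliferation; GI50 derived.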

[3] = system: CCRF-CEM; test: Antiproliferative activity against human CCRF-CEM cells after 48 hrs by sulforhodamine B assay; format: functional
In short: (§2)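 NCI 60-cell-line panel covering nine cancer types (leukemia, non-small cell lung, colon, CNS, melanoma, ovarian, renal, prostate, breast). Compounds were first tested at a single dose, then in a five-dose screen (series starting 0.01, 0.1 …) if they met NCI threshold criteria. Reported per line: GI50 (molar concentration inhibiting 50% net growth), TGI (total growth inhibition) and LC50 (50% net cell death).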

[4] = system: HL-60(TB); test: Antiproliferative activity against human HL-60(TB) cells after 48 hrs by sulforhodamine B assay; format: functional; conditions: HL-60, 48 h; for CC50: read-out: LC50 (the source's name)
In short: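 Tested by the National Cancer Institute in its full tumour cell panel covering nine cancer types, including leukemia. Compounds were first screened at a single dose. Those passing the preset inhibition threshold then went to a 5-dose screen. GI50 is the molar concentration giving 50% inhibition of net cell growth; TGI and LC50 were also derived.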

[5] = system: HOP-92; test: Antiproliferative activity against human HOP92 cells after 48 hrs by sulforhodamine B assay; format: functional; conditions: HOP-92, 48 h; in short: as §2
[6] = system: NCI-H322M; test: Antiproliferative activity against human NCI-H322M cells after 48 hrs by sulforhodamine B assay; format: functional; conditions: for CC50: read-out: LC50 (the source's name); in short: as §2
[7] = system: NCI-H522; test: Antiproliferative activity against human NCI-H522 cells after 48 hrs by sulforhodamine B assay; format: functional; conditions: NCI-H522, 48 h; in short: as §2
[8] = system: HCC 2998; test: Antiproliferative activity against human HCC2998 cells after 48 hrs by sulforhodamine B assay; format: functional; conditions: HCC 2998, 48 h; for CC50: read-out: LC50 (the source's name); in short: as §2
[9] = system: HT-29; test: Antiproliferative activity against human HT-29 cells after 48 hrs by sulforhodamine B assay; format: functional; conditions: HT-29, 48 h; in short: as §2
[10] = system: KM12; test: Antiproliferative activity against human KM12 cells after 48 hrs by sulforhodamine B assay; format: functional; conditions: KM12, 48 h; for CC50: read-out: LC50 (the source's name); in short: as §2
[11] = system: SF-295; test: Antiproliferative activity against human SF295 cells after 48 hrs by sulforhodamine B assay; format: functional; conditions: SF-295, 48 h; in short: as §2
[12] = system: SNB-75; test: Antiproliferative activity against human SNB75 cells after 48 hrs by sulforhodamine B assay; format: functional; conditions: SNB-75, 48 h; in short: as §2
[13] = system: U-251; test: Antiproliferative activity against human U251 cells after 48 hrs by sulforhodamine B assay; format: functional; conditions: U-251, 48 h; in short: as §1
[14] = system: LOX IMVI; test: Antiproliferative activity against human LOXIMVI cells after 48 hrs by sulforhodamine B assay; format: functional; in short: as §2
[15] = system: Malme-3M; test: Antiproliferative activity against human MALME-3M cells after 48 hrs by sulforhodamine B assay; format: functional; in short: as §2
[16] = system: MDA-MB-435; test: Antiproliferative activity against human MDA-MB-435 cells after 48 hrs by sulforhodamine B assay; format: functional; conditions: MDA-MB-435, 48 h; for CC50: read-out: LC50 (the source's name); in short: as §2
[17] = system: SK-MEL-28; test: Antiproliferative activity against human SK-MEL-28 cells after 48 hrs by sulforhodamine B assay; format: functional; conditions: SK-MEL-28, 48 h; for CC50: read-out: LC50 (the source's name); in short: as §2
[18] = system: SK-MEL-5; test: Antiproliferative activity against human SK-MEL-5 cells after 48 hrs by sulforhodamine B assay; format: functional; conditions: SK-MEL-5, 48 h; for CC50: read-out: LC50 (the source's name); in short: as §2
[19] = system: NCI/ADR-RES; test: Antiproliferative activity against human NCI/ADR-RES cells after 48 hrs by sulforhodamine B assay; format: functional; conditions: for CC50: read-out: LC50 (the source's name); in short: as §2
[20] = system: A498; test: Antiproliferative activity against human A498 cells after 48 hrs by sulforhodamine B assay; format: functional; conditions: A498, 48 h; for CC50: read-out: LC50 (the source's name); in short: as §2
[21] = system: ACHN; test: Antiproliferative activity against human ACHN cells after 48 hrs by sulforhodamine B assay; format: functional; conditions: for CC50: read-out: LC50 (the source's name); in short: as §2
[22] = system: RXF 393; test: Antiproliferative activity against human RXF393 cells after 48 hrs by sulforhodamine B assay; format: functional; conditions: RXF 393, 48 h; for CC50: read-out: LC50 (the source's name); in short: as §2
[23] = system: TK-10; test: Antiproliferative activity against human TK10 cells after 48 hrs by sulforhodamine B assay; format: functional; conditions: TK-10, 48 h; for CC50: read-out: LC50 (the source's name); in short: as §1
[24] = system: UO-31; test: Antiproliferative activity against human UO31 cells after 48 hrs by sulforhodamine B assay; format: functional; conditions: UO-31, 48 h; for CC50: read-out: LC50 (the source's name); in short: as §1
[25] = system: DU-145; test: Antiproliferative activity against human DU145 cells after 48 hrs by sulforhodamine B assay; format: functional; conditions: DU-145, 48 h; for CC50: read-out: LC50 (the source's name); in short: as §2
[26] = system: MCF7; test: Antiproliferative activity against human MCF7 cells after 48 hrs by sulforhodamine B assay; format: functional; conditions: MCF7, 48 h; for CC50: read-out: LC50 (the source's name); in short: as §2
[27] = system: MDA-MB-231; test: Antiproliferative activity against human MDA-MB-231 cells after 48 hrs by sulforhodamine B assay; format: functional; conditions: MDA-MB-231, 48 h; for CC50: read-out: LC50 (the source's name); in short: as §2
[28] = system: BT-549; test: Antiproliferative activity against human BT549 cells after 48 hrs by sulforhodamine B assay; format: functional; conditions: BT-549, 48 h; for CC50: read-out: LC50 (the source's name); in short: as §2

## Nc1nn(C(=O)Nc2ccc(Cc3ccccc3)cc2)c2ccc(Cl)cc12
[1]
  GI50: 0.0741 µM
  LC50 (concentration giving 50% net cell death): > 100 µM
  TGI: 27.6 µM
[2]
  GI50 at 72 h: 36 µM
[3]
  GI50: 1.23 µM
  LC50 (concentration causing 50% net cell death): > 100 µM
  TGI: 34.4 µM
[4]
  GI50: 2.62 µM
  TGI: 42.1 µM
  CC50: > 100 µM
[5]
  GI50: 10.7 µM
  LC50: > 100 µM
  TGI: 33.7 µM
[6]
  GI50: 18.2 µM
  TGI: > 100 µM
  CC50: > 100 µM
[7]
  GI50: 15.6 µM
  LC50 (concentration causing 50% net cell death): > 100 µM
  TGI: > 100 µM
[8]
  GI50: 0.238 µM
  TGI: 1.53 µM
  CC50: > 100 µM
[9]
  GI50: 1.15 µM
  LC50 (concentration giving 50% net cell death): 79.1 µM
  TGI: 24 µM
[10]
  GI50: 0.0726 µM
  TGI: > 100 µM
  CC50: > 100 µM
[11]
  GI50: 0.0515 µM
  LC50: > 100 µM
  TGI: 24.2 µM
[12]
  GI50: 14 µM
  LC50 (concentration causing 50% net cell death): 74.5 µM
  TGI: 32.3 µM
[13]
  GI50: 12.5 µM
  LC50 (concentration giving 50% net cell death): 58.4 µM
  TGI: 27 µM
[14]
  GI50: 0.0503 µM
  LC50 (concentration causing 50% net cell death): 53.2 µM
  TGI: 18.4 µM
[15]
  GI50: 6.69 µM
  LC50 (concentration causing 50% net cell death): > 100 µM
  TGI: 54.8 µM
[16]
  GI50: 0.0813 µM
  TGI: > 100 µM
  CC50: > 100 µM
[17]
  GI50: 18.5 µM
  TGI: > 100 µM
  CC50: > 100 µM
[18]
  GI50: 0.283 µM
  TGI: 21.1 µM
  CC50: 80.2 µM
[19]
  GI50: 11 µM
  TGI: 39.1 µM
  CC50: > 100 µM
[20]
  GI50: 16.1 µM
  TGI: 60.7 µM
  CC50: > 100 µM
[21]
  GI50: 0.0468 µM
  TGI: 17.4 µM
  CC50: > 100 µM
[22]
  GI50: 13.5 µM
  TGI: 31.5 µM
  CC50: 73.4 µM
[23]
  GI50: 15.6 µM
  TGI: 38.7 µM
  CC50: 96.3 µM
[24]
  GI50: 3.12 µM
  TGI: 84.5 µM
  CC50: > 100 µM
[25]
  GI50: 10.4 µM
  TGI: 28.9 µM
  CC50: 80 µM
[26]
  GI50: 0.395 µM
  TGI: 18.8 µM
  CC50: 84 µM
[27]
  GI50: 5.33 µM
  TGI: 37.6 µM
  CC50: > 100 µM
[28]
  GI50: 5.88 µM
  TGI: 44 µM
  CC50: > 100 µM

## Nc1ccc2c(c1)c(N)nn2C(=O)Nc1ccc(Cc2ccccc2)cc1
[1]
  GI50: 5.8 µM
  LC50 (concentration giving 50% net cell death): 66 µM
  TGI: 22.8 µM
[3]
  GI50: 2.07 µM
  LC50 (concentration causing 50% net cell death): > 100 µM
  TGI: 18.8 µM
[4]
  GI50: 3.46 µM
  TGI: 17.2 µM
  CC50: 72.2 µM
[5]
  GI50: 10.4 µM
  LC50: 57.4 µM
  TGI: 24.4 µM
[6]
  GI50: 13 µM
  TGI: 27.5 µM
  CC50: 58.3 µM
[7]
  GI50: 14.7 µM
  LC50 (concentration causing 50% net cell death): > 100 µM
  TGI: 39.6 µM
[8]
  GI50: 4.17 µM
  TGI: 14.8 µM
  CC50: 40.9 µM
[9]
  GI50: 4.51 µM
  LC50 (concentration giving 50% net cell death): 46 µM
  TGI: 17.2 µM
[10]
  GI50: 3.34 µM
  TGI: 15.1 µM
  CC50: 41.3 µM
[11]
  GI50: 3.96 µM
  LC50: 45.4 µM
  TGI: 15.1 µM
[12]
  GI50: 17.4 µM
  LC50 (concentration causing 50% net cell death): 57.1 µM
  TGI: 31.5 µM
[13]
  GI50: 6.53 µM
  LC50 (concentration giving 50% net cell death): 52 µM
  TGI: 20.9 µM
[14]
  GI50: 3.38 µM
  LC50 (concentration causing 50% net cell death): 46.7 µM
  TGI: 16 µM
[15]
  GI50: 18 µM
  LC50 (concentration causing 50% net cell death): > 100 µM
  TGI: 89.8 µM
[16]
  GI50: 7.36 µM
  TGI: 23.8 µM
  CC50: 65.5 µM
[17]
  GI50: 13.7 µM
  TGI: 27.8 µM
  CC50: 56.2 µM
[18]
  GI50: 6.52 µM
  TGI: 19.8 µM
  CC50: 46.4 µM
[19]
  GI50: 17.4 µM
  TGI: 75.1 µM
  CC50: > 100 µM
[20]
  GI50: 14.4 µM
  TGI: 28.4 µM
  CC50: 56.1 µM
[21]
  GI50: 3.37 µM
  TGI: 13.7 µM
  CC50: 39.6 µM
[22]
  GI50: 21.4 µM
  TGI: 43.9 µM
  CC50: 90.1 µM
[23]
  GI50: 19.4 µM
  TGI: 46 µM
  CC50: > 100 µM
[24]
  GI50: 4.72 µM
  TGI: 32.6 µM
  CC50: > 100 µM
[25]
  GI50: 10.9 µM
  TGI: 24 µM
  CC50: 52.6 µM
[26]
  GI50: 6.92 µM
  TGI: 26.5 µM
  CC50: 85.4 µM
[27]
  GI50: 7.74 µM
  TGI: 22.7 µM
  CC50: 54.3 µM
[28]
  GI50: 14.6 µM
  TGI: 33.5 µM
  CC50: 76.7 µM
